Tb hexokinase – Trypanosoma brucei hexokinase 1 inhibitors, primary screen, biochemical, G6PDH-coupled NADH absorbance, MLSCN library; hexokinase 1 [Trypanosoma brucei]; recombinant TbHK1, G6PDH-coupled NADH A340; inhibition, % at 10 µM; actives 0.11% (n = 220,000); AID 1430, 2008;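 active = inhibition of 50% or more in the single-dose primary screen; inactive = inhibition below 50%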
Diaph inh CS – diaphorase inhibitors and chemical oxidizers, primary screen, counter-screen for diaphorase-coupled primary assays, biochemical, uHTS, resorufin fluorescence. diaphorase resazurin-to-resorufin fluorescence, NADH, 16 min; bacterial (C. kluyveri) enzyme, not human. inhibition, % at 20 µM. actives 0.69% (n = 190,000);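 active = primary screen inhibition at 20 µM above a set limit, cut at about 50% in these data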
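Test system: bacterial diaphorase enzyme (C. kluyveri); Quantity: 0.14 U/mL diaphorase, enzyme working solution; Times: reaction incubation of 16 min at room temperature; Measured by: fluorescence of resorufin formed from resazurin, Ex 544/Em 590 nm; Benchmarks: positive control minus NADH, DMSO neutral control.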
Diaph act CS – compounds boosting diaphorase resazurin reduction – biochemical, uHTS, resorufin fluorescence, counter-screen for diaphorase-coupled primary assays, primary screen | Diaphorase/resazurin coupled assay, 16 min; stronger effect = higher value; 1 = vehicle wells, 0 = NADH-free wells | activation factor at 20 µM | actives 0.005% (n = 190,000);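 active = diaphorase activity raised at least twofold by the compound at 20 µM; inactive = activation factor below 2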
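Measured by – red resorufin fluorescence at 544/590 nm excitation/emission · Test system – Clostridium kluyveri diaphorase, purified enzyme · Incubation – reaction time 16 min, room temperature · Buffer or medium – 50 mM HEPES pH 7.4 with 4.542 mM MgCl2, 0.005% Tween 20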
G6PDH counter – L. mesenteroides G6PDH inhibitors, counter-screen for G6PDH-coupled screening assays, biochemical, Leuconostoc mesenteroides enzyme; Purified L. mesenteroides G6PDH, diaphorase/resazurin coupled fluorescence, 45 min; inhibition, % at 5 µM; actives 0.12% (n = 200,000); AID 1020, 2008; in the data active = inhibition above about 50%
PfGluPho inh – PfG6PD enzyme inhibitors, primary screen, biochemical, fluorescence intensity, uHTS. glucose-6-phosphate dehydrogenase-6-phosphogluconolactonase (Plasmodium falciparum 3D7). PfGluPho enzyme, NADPH resazurin-diaphorase fluorescence. inhibition, % at 20 µM. actives 0.78% (n = 350,000). AID 504690, 2011;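 active = inhibition reaching at least a set limit at 20 µM in the primary screen, cut at about 59% in these data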
HKDC1 inhibitor – HKDC1 hexokinase inhibitors, primary screen, biochemical, fluorescence, uHTS | Q2TB90 | recombinant HKDC1, G6PDH/diaphorase resazurin coupled fluorescence | inhibition, % at 20 µM | actives 0.16% (n = 340,000) | AID 493160, 2011;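 active = inhibition above about 35% when tested at 20 µM, limit read from the data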
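Test system: recombinant HKDC1 (HK5) hexokinase enzyme, produced in-house / Doses: 20 µM test compound, 1% DMSO / Timing: 90 min, room temperature / Detection: G6PDH/diaphorase-coupled fluorescence, 1 mM NADP, 100 µM resazurin, 525/613 nm / Control set: DMSO wells with and without enzyme mix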
PfG6PD confirm – PfG6PD inhibitors, hit retest, confirmation, biochemical, fluorescence intensity, single concentration; shares compounds with PfGluPho inh; recombinant PfGluPho, NADPH-diaphorase-resazurin fluorescence; inhibition, % at 20 µM; actives 34% (n = 2,400);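 active = inhibition of at least 50% at 20 µM in any single replicate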
Diaphorase 10uM – diaphorase inhibitors and chemical oxidizers, confirmation, counter-screen for P. falciparum G6PD inhibitor project, biochemical, fluorescence intensity, 10 µM NADPH; shares compounds with PfGluPho inh; diaphorase-coupled resazurin reduction, NADPH 10 uM; inhibition, % at 20 µM; actives 39% (n = 820); AID 504862, 2011;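 active = average inhibition reaching 50% or more with the compound at 20 µM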;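 note: resorufin red fluorescence formed as diaphorase reduces resazurin using NADPH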
Diaph ctr 30uM – diaphorase inhibitors and chemical oxidizers, confirmation, counter-screen for P. falciparum G6PD inhibitor project, biochemical, fluorescence intensity, 30 µM NADPH; inhibition, % at 20 µM; actives 29% (n = 820); Diaphorase/resazurin coupled assay, resorufin fluorescence; shares compounds with PfGluPho inh;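 active = inhibition averaging 50% or more, tested at 20 µM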
Each line names hits and unclear results; the compound was inactive in the other large screens (follow-up assays come after a bar, where shown). Sampled rows, rich in hits. Any-hit rate of the full collection: about 1.3%.

Cc1nnc(SCC(=O)c2cc(C)n(-c3ccc4c(c3)OCO4)c2C)s1	PfGluPho inh 98 | PfG6PD confirm 69 | Diaphorase 10uM 56 | Diaph ctr 30uM inactive
O=C(Nc1ccc2c(c1)N(S(=O)(=O)c1cccs1)CCC2)c1c(F)cccc1F	none (no result: Tb hexokinase, Diaph inh CS, Diaph act CS, G6PDH counter)
CCOC(=O)c1ccc(-c2c(-c3ccccc3OC)oc3ccccc23)cc1F	none (no result: Tb hexokinase, Diaph inh CS, Diaph act CS, G6PDH counter)
COc1ccc(NC(=O)c2oc3ccccc3c2CSC)cn1	PfGluPho inh 73.0 (no result: Tb hexokinase, Diaph inh CS, Diaph act CS, G6PDH counter) | PfG6PD confirm inactive
Cc1ccc(-c2c(C(=O)N/N=C/c3sccc3C)nnn2-c2nonc2N)cc1	PfGluPho inh 88 (no result: Tb hexokinase, Diaph inh CS, Diaph act CS, G6PDH counter) | PfG6PD confirm inactive
Cc1cc(C(=O)CSc2nnc(-c3ccco3)o2)c(C)n1-c1ccc2c(c1)OCCO2	PfGluPho inh 75 | PfG6PD confirm inactive
Cc1ccc(NCC(=O)Nc2ccc(Br)cc2)cc1F	none
Cc1cc(C)c2c(CC(=O)NNC(=O)c3ccccc3)coc2c1	none (no result: Tb hexokinase, Diaph inh CS, Diaph act CS, G6PDH counter)
Cc1cccc(C2(c3cccc(C)c3)CC2C(=O)Nc2ccc([N+](=O)[O-])cc2O)c1 (stereo not given)	PfGluPho inh 113 | PfG6PD confirm 60 | Diaphorase 10uM 55 | Diaph ctr 30uM inactive
Cc1cc(C)c(C)c(S(=O)(=O)Nc2ccc3cn[nH]c3c2)c1C	PfGluPho inh 92 (no result: Tb hexokinase, Diaph inh CS, Diaph act CS, G6PDH counter) | PfG6PD confirm inactive
CC(C)NC(=O)CN(C(=O)CCC(=O)Nc1nccs1)c1ccc(C(C)C)cc1	none (no result: Tb hexokinase, Diaph inh CS, Diaph act CS, G6PDH counter)
S=C(NNC(=S)Nc1ccc(Cl)cc1)NNc1ccccc1	PfGluPho inh 73 (no result: Tb hexokinase, Diaph inh CS, Diaph act CS, G6PDH counter, HKDC1 inhibitor) | PfG6PD confirm inactive
CCN(CC)S(=O)(=O)c1ccc2oc(Nc3ccc(OC)cc3)nc2c1	none (no result: Tb hexokinase, Diaph inh CS, Diaph act CS, G6PDH counter)
COCCCNC(=O)c1ccc(OC)c(OC2CCN(C(C)C)CC2)c1	none (no result: Tb hexokinase, Diaph inh CS, Diaph act CS, G6PDH counter)
Cc1nc(SCC(=O)NCc2ccc3c(c2)OCO3)nc(C)c1C	none (no result: Tb hexokinase, Diaph inh CS, Diaph act CS, G6PDH counter)
N=c1n(CCN2CCOCC2)c2ccccc2n1CC(=O)c1cccc([N+](=O)[O-])c1	PfGluPho inh 75 (no result: Tb hexokinase, Diaph inh CS, Diaph act CS, G6PDH counter) | PfG6PD confirm inactive
Nc1nc2ccccc2n1/N=C/c1ccc(Br)cc1	PfGluPho inh 66 | PfG6PD confirm inactive
Cc1cc(C)nc(SSc2nc(C)cc(C)n2)n1	PfGluPho inh 64.8 (no result: Tb hexokinase, Diaph inh CS, Diaph act CS, G6PDH counter) | PfG6PD confirm 64.4 | Diaphorase 10uM inactive | Diaph ctr 30uM inactive
Cc1ccc(NC(=O)CCCn2nc(C)c3c(C)n(-c4ccccc4)nc3c2=O)cc1C	PfGluPho inh 64 (no result: Tb hexokinase, Diaph inh CS, Diaph act CS, G6PDH counter) | PfG6PD confirm inactive
Cc1c2ccncc2cc2c1[nH]c1ccccc12	PfGluPho inh 72 (no result: Tb hexokinase, Diaph inh CS, Diaph act CS, G6PDH counter) | PfG6PD confirm inactive
Cc1ccc(S(=O)(=O)NCCC(=O)NCC(=O)Nc2c(C)cccc2C)cc1C	none (no result: Tb hexokinase, Diaph inh CS, Diaph act CS, G6PDH counter)
Cc1ccc(/C=C/C(=O)NCCc2ccccc2)o1	PfGluPho inh 75.1 (no result: Tb hexokinase, Diaph inh CS, Diaph act CS, G6PDH counter) | PfG6PD confirm inactive
COc1ccc(S(=O)(=O)N2CCOCC2)cc1NC(=O)CCc1c[nH]c2ccccc12	none
CCCCOC(=O)Cn1c(=N)n(CCN2CCOCC2)c2ccccc21	none (no result: Diaph inh CS, Diaph act CS, G6PDH counter)
O=C(Nc1ccc(Nc2ccccc2)cc1)c1ccc(Cl)cc1	none (no result: Tb hexokinase, Diaph inh CS, Diaph act CS, G6PDH counter)
